The other results are listed elsewhere or left out. Calls of active or inactive are those of the source.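 The calls were made as follows: active = mean inhibition over triplicates exceeds the hit threshold derived for the earlier primary screening run (cut at about 25% in these data); inactive = the rest.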
Target: Arf-GAP with SH3 domain, ANK repeat and PH domain-containing protein 1 (Homo sapiens) (UniProt Q9ULH1)
Assay: ASAP1 GAP activity inhibitors, confirmation, biochemical, fluorescence polarization, human, triplicate (AID 624431)
Settings: ASAP1-stimulated Arf1 GTPase, GDP fluorescence polarization; at 16.5 µM; hits give high values
Method in brief: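 Medium: HEPES-based assay buffer at pH 7.5; System: purified ASAP1 fragment 325-724; Reagent: Arf1 Δ17-GTP substrate; Read-out basis: % inhibition vs no-ASAP1 controls; Times: 20-min ASAP1–compound and 120-min Arf1-GTP steps at 25 °C, 60-min tracer; Detection: FP readout via GDP Alexa 633 tracer displacement from antibody.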

Sequence of Arf-GAP with SH3 domain, ANK repeat and PH domain-containing protein 1 (Homo sapiens) (Q9ULH1 325-724 limits assumed): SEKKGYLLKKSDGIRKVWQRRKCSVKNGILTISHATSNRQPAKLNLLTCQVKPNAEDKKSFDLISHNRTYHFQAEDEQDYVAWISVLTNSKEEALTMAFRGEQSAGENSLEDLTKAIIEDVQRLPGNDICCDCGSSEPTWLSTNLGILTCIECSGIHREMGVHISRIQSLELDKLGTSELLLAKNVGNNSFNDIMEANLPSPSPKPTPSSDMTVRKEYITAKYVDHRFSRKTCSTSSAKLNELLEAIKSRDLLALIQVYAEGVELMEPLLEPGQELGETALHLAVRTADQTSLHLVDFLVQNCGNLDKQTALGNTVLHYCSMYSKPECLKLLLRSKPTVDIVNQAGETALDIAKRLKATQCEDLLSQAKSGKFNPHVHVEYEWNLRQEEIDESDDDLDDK

SMILES	inhibition
CC(=O)Nc1cc(-c2ccc(N3CCN(C)CC3)cc2)cn2c(-c3cccc(C(=O)N(C)C)c3)cnc12	69.3% (active)
O=c1/c(=C/c2ccc(CNS(=O)(=O)c3ccccc3)o2)sc2n1CCN=2	-9.13% (inactive)
OCCNc1nc(Nc2ccc(Cl)c(Cl)c2)nc2ccccc12	26.6% (active)
CCN1CCN(CCNC(=O)c2ccc3c(c2)NC(=O)/C(=C\c2ccc(OC)c(OC)c2)S3)CC1	94% (active)
Cc1cccc(-n2ncc(Cl)c(Cl)c2=O)c1	-3.51% (inactive)
CC(=O)N(C1=C(Cl)C(=O)c2ccccc2C1=O)c1ccc(C(=O)O)cc1	22.3% (inactive)
CC(=O)c1cccc(-c2cnc3c(NC=O)cc(-c4ccc(N5CCN(C)CC5)cc4)cn23)c1	77.7% (active)
O=C(NC1=CC(=O)c2ccccc2C1=O)c1ccccc1	13.6% (inactive)
COc1ccc(C(CNC(=O)c2cccc(S(=O)(=O)Nc3ccccc3Cl)c2)N2CCOCC2)cc1 (stereo unspecified)	16.6% (inactive)
COc1ccc(-n2nnnc2SCC(=O)c2ccc(OC)c(OC)c2)cc1	30.7% (active)
COc1ccc(/C=N/Nc2ncnc3sc4c(c23)CCCC4)cc1O	26.2% (active)
c1ccc(-c2cc(-c3nnc4sc(-c5ccccn5)nn34)[nH]n2)cc1	33% (active)
COC(=O)c1ccc(NCC(=O)c2ccccc2)cc1	-2.85% (inactive)
C=CCNc1nc(N)c(C(=C(C#N)C#N)c2ccccc2)s1	13.1% (inactive)
COc1cc(/C=N/Nc2nn3cnnc3c3ccccc23)cc(OC)c1OC	39% (active)
N#Cc1cc([N+](=O)[O-])ccc1Oc1cccc(/C=N/NC(=O)c2ccc(Cl)cc2)c1	31.5% (active)
CCN(CC)c1ccc2cc(C(N)=O)/c(=N\NC(=O)c3ccncc3)oc2c1	87.2% (active)
Cc1ccc2nc(SCC(=O)N3CC(C)OC(C)C3)nc(=O)n2c1 (stereo unspecified)	54.1% (active)
CC(=O)Nc1cc(-c2ccc(N3CCN(C)CC3)cc2)cn2c(-c3ccc(F)cc3)cnc12	40.5% (active)
C=CCC[C@@H](CCCCC)OC(=O)/C=C/[C@@H](O)[C@H](O)C[C@H](O)CC=C	1.35% (inactive)
CCOC(=O)c1ccc(Nc2cc3ccccc3c(=O)[nH]2)cc1	9.9% (inactive)
